ChEMBL document CHEMBL4041524, “Synthesis and Characterization of a Novel γ-Aminobutyric Acid Type A (GABAA) Receptor Ligand That Combines Outstanding Metabolic Stability, Pharmacokinetics, and Anxiolytic Efficacy” (J Med Chem, 2016)
The source made the active and inactive calls. No cut-off for these calls is given here.

Key:
[1] = system: Mus musculus; assay: Toxicity in Swiss mouse assessed as change in motor coordination by measuring number of falls from the rotating rod at 30 mg/kg, ip administered 30 mins prior to testing measured for 2 mins by rotarod test relative to control; assay type: organism-based; settings: in vivo
Summary of the method: (§1)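 The same mice used for marble burying were placed on a rotarod at 4 r.p.m. for 2 min. No fall was scored success, one fall partial, and two falls failure.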

[2] = system: Liver; assay: Metabolic stability in human liver microsomes assessed as compound remaining at 4 uM measured after 30 mins in presence of NADPH by LC-MS/MS analysis; assay type: ADME, microsome; settings: 0.5 h
Summary of the method: (§2)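 Human, mouse or rat liver microsomes were incubated with compound at 4 μM final for 30 min at 37 °C (n = 1). Percent of parent remaining was quantified by LC-MS/MS.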

[3] = Total plasma concentration in Sprague-Dawley rat at 10 mg/kg, po measured after 120 mins by LC-MS/MS analysis; assay type: ADME, organism-based
Summary of the method: (§3)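 Sprague-Dawley rats (n = 3 per time point) were given 10 mg/kg p.o. Total plasma concentrations were taken at 15, 30, 60 and 120 min. Brain levels of the dosed ligand and of the carboxylic acid metabolite were taken at 60 or 120 min.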

[4] = Total plasma concentration in Sprague-Dawley rat at 10 mg/kg, po measured after 30 mins by LC-MS/MS analysis; assay type: ADME, organism-based; summary of the method: as §3
[5] = system: Liver; assay: Metabolic stability in mouse liver microsomes assessed as compound remaining at 4 uM measured after 30 mins in presence of NADPH by LC-MS/MS analysis; assay type: ADME, microsome; settings: 0.5 h; summary of the method: as §2
[6] = Total plasma concentration in Sprague-Dawley rat at 10 mg/kg, po measured after 15 mins by LC-MS/MS analysis; assay type: ADME, organism-based; summary of the method: as §3
[7] = Total plasma concentration in Sprague-Dawley rat at 10 mg/kg, po measured after 60 mins by LC-MS/MS analysis; assay type: ADME, organism-based; summary of the method: as §3
[8] = system: Liver; assay: Metabolic stability in rat liver microsomes assessed as compound remaining at 4 uM measured after 30 mins in presence of NADPH by LC-MS/MS analysis; assay type: ADME, microsome; settings: 0.5 h; summary of the method: as §2
[9] = system: Brain; assay: Drug metabolism in Sprague-Dawley rat brain assessed as (E)-8-ethynyl-6-(pyridin-2-yl)-4H-benzo[f]imidazo[1,5-a][1,4]diazepine-3-carboxylic acid formation at 10 mg/kg, po measured after 120 mins by LC-MS/MS analysis; assay type: ADME, organism-based; settings: in vivo, 2 h; summary of the method: as §3
[10] = Drug uptake in Sprague-Dawley rat brain at 10 mg/kg, po measured after 120 mins by LC-MS/MS analysis; assay type: ADME, organism-based; settings: read-out: Drug uptake; summary of the method: as §3
[11] = target: T1, GABA-A receptor; alpha-3/beta-3/gamma-2 (Homo sapiens, UniProt P18507+P28472+P34903); assay: Binding affinity to human GABAA alpha3beta3gamma2 receptor expressed in HEK293 cells assessed as GABA-induced membrane potential change preincubated for 3 mins followed by addition of GABA measured after 3 mins by FLIPR assay; assay type: cell-based
T1 sequence (P18507 whole entry): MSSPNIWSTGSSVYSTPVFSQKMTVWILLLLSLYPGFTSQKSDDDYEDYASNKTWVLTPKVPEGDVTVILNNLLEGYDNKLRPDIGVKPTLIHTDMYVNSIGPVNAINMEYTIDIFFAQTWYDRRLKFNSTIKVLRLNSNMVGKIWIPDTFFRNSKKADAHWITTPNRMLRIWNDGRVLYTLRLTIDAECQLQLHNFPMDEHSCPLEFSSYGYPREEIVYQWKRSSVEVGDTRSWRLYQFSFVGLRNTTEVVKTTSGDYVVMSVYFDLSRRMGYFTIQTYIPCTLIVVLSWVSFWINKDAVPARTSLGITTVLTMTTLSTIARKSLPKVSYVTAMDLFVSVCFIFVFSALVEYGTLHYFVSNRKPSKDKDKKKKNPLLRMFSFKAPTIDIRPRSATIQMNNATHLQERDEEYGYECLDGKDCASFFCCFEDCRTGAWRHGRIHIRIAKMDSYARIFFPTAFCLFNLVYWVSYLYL
T1 sequence (P28472 whole entry): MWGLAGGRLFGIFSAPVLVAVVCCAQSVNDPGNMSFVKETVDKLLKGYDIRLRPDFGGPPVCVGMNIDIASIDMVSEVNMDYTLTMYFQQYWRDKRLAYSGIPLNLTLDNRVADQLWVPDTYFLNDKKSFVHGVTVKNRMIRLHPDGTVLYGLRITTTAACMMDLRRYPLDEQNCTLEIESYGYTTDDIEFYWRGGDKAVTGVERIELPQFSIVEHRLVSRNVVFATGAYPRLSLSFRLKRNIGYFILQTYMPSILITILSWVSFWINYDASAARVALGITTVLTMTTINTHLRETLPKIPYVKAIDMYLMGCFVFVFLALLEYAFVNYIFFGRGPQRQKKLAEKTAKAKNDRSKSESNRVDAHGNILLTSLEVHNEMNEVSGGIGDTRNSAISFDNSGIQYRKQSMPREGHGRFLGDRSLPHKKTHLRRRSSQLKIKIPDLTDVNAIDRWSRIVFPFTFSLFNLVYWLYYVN
T1 sequence (P34903 whole entry): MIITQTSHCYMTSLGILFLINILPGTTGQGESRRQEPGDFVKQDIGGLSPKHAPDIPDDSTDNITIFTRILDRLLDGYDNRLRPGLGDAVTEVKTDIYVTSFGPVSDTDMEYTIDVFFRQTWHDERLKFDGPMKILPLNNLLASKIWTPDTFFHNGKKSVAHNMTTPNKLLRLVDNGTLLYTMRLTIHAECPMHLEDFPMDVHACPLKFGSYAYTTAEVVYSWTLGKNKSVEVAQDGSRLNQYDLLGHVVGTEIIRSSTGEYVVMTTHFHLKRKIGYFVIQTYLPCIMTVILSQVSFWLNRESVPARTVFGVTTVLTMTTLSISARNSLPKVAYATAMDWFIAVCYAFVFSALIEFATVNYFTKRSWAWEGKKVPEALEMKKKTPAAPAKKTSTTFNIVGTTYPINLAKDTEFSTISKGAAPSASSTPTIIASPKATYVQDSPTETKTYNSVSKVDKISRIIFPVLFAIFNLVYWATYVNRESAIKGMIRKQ
Summary of the method: (§4)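 Stably transfected HEK293T cells expressing α1β3γ2 (n = 2) or α3β3γ2 (n = 1) GABAARs. Membrane potential was read as fluorescence changes on a FLIPR Tetra, and EC50 was derived.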

[12] = target: T2, GABA-A receptor; alpha-1/beta-3/gamma-2 (Homo sapiens, UniProt P14867+P18507+P28472); assay: Binding affinity to human GABAA alpha1beta3gamma2 receptor expressed in HEK293 cells assessed as GABA-induced membrane potential change preincubated for 3 mins followed by addition of GABA measured after 3 mins by FLIPR assay; assay type: cell-based; summary of the method: as §4
T2 sequence (P14867 whole entry): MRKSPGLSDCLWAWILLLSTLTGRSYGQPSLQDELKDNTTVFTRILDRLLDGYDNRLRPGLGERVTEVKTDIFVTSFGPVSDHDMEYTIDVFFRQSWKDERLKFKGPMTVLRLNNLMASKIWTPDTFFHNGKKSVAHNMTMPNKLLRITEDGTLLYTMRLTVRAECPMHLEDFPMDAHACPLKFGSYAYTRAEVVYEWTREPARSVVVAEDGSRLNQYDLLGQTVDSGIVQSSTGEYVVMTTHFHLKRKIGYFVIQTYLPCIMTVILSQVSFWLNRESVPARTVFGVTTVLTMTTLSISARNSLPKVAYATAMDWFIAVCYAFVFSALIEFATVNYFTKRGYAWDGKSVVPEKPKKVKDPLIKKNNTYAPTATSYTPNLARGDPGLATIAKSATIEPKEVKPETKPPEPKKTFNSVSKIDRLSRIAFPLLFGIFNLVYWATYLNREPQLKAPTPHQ
T2 sequence (P18507 whole entry): T1 sequence (P18507 whole entry)
T2 sequence (P28472 whole entry): T1 sequence (P28472 whole entry)

[13] = system: Mus musculus; assay: Toxicity in Swiss mouse assessed as change in motor coordination by measuring number of falls from the rotating rod at 10 mg/kg, ip administered 30 mins prior to testing measured for 2 mins by rotarod test relative to control; assay type: organism-based; settings: in vivo; summary of the method: as §1
[14] = system: Mus musculus; assay: Anxiolytic-like activity in Swiss Webster mouse marble burying model of anxiety assessed as suppression of marble burying activity at 30 mg/kg, ip administered 30 mins prior to test relative to vehicle-control; assay type: functional, organism-based
Summary of the method: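 Male NIH Swiss Webster mice (n = 10) received vehicle or compound at 10 or 30 mg/kg i.p. 30 min before marble burying testing. Sedation-like behaviour was noted by observation. Analysis was ANOVA with Dunnett's test vs vehicle.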

[15] = Cytotoxicity against HEK293T cells assessed as viable cells measured after 18 hrs by CellTiter-Glo assay; assay type: cell-based, HEK-293T; settings: human, read-out: LD50
Summary of the method: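 HEK293T cells were exposed to compound for 18 h (n = 4). Viable cells were quantified with CellTiter-Glo, and LD50 was derived.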

| Compound | Activity [1] | Stability [2] [%] | concentration at 2 h [3] [nM] | concentration at 0.5 h [4] [nM] | Stability [5] [%] | concentration at 0.25 h [6] [nM] | concentration at 1 h [7] [nM] | Stability [8] [%] | Drug metabolism [9] [nM] | concentration at 2 h [10] [nM] | EC50 [11] [µM] | EC50 [12] [µM] | Activity [13] | Activity [14] | CC50 at 18 h [15] [µM] |
| --- | --- | --- | --- | --- | --- | --- | --- | --- | --- | --- | --- | --- | --- | --- | --- |
| [2H]C([2H])(C)OC(=O)c1ncn2c1CN=C(c1ccccn1)c1cc(C#C)ccc1-2 | Toxic | 95 | < 12.2 | < 12.2 | 63 | < 12.2 | < 12.2 | 77 | < 12.2 | < 12.2 | – | – | – | – | – |
| C#Cc1ccc2c(c1)C(c1ccccn1)=NCc1c(C(=O)O)ncn1-2 | Toxic | 96 | 37.5 | 293 | 93 | 248 | 161 | 99 | < 12.2 | < 12.2 | 0.47 | > 20 | – | – | – |
| C#Cc1ccc2c(c1)C(c1ccccc1)=NCc1c(C(=O)OCC)ncn1-2 | Toxic | 35 | – | – | 6.3 | – | – | 36 | – | – | – | – | – | – | – |
| C#Cc1ccc2c(c1)C(c1ccccn1)=NCc1c(-c3nc(C)no3)ncn1-2 | Toxic | 81 | – | – | 85 | – | – | 93 | – | – | 5.15 | > 20 | Non-Toxic | Active | > 100 |
| C#Cc1ccc2c(c1)C(c1ccccc1F)=NCc1c(-c3cnco3)ncn1-2 | Toxic | 78 | – | – | 78 | – | – | 68 | – | – | 0.011 | > 20 | Non-Toxic | Active | 61.5 |
| C#Cc1ccc2c(c1)C(c1ccccc1F)=NCc1c(C(=O)OCC)ncn1-2 | Toxic | 6.1 | – | – | 6.1 | – | – | 0.5 | – | – | 0.029 | > 20 | – | – | – |
| C#Cc1ccc2c(c1)C(c1ccccc1)=NCc1c(-c3cnco3)ncn1-2 | Toxic | 74 | – | – | 73 | – | – | 72 | – | – | 0.321 | > 20 | Toxic | Active | 66.8 |
